In ChEMBL document CHEMBL1124344, “5-Piperazinylalkyl-2(3H)-oxazolones with neuroleptic activity” (J Med Chem, 1989):

How the values were obtained:
Mus musculus [1] = experiment: Inhibitory activity against tremorine-induced tremors, after 5 hour of peroral administration in mouse at dose 7.5 mg/kg; type: functional; details: route oral
Method in brief: (§1)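 Male mice fasted overnight, dosed orally with arabic gum suspension (10 mL/kg) 1 or 5 h before test, vehicle controls included. Tremorine 20 mg/kg ip given 1 h after compounds; central (tremor) and peripheral (salivation) parasympathetic signs recorded. ED50 = dose protecting 50% of animals, by probit analysis.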

Mus musculus [2] = experiment: Anticonvulsant activity against pentylenetetrazole-induced convulsions, after 1 hour of peroral administration in mouse at a dose of 15 mg/kg; type: functional; details: route oral
Method in brief: (§2)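 Compounds were dosed as bases suspended in arabic gum at 10 mL/kg orally, after an overnight fast, with vehicle controls. Protection meant no bilateral forepaw clonic seizures or head twitches (tryptamine), or no tonic hind-limb extension (the other two). ED50 is the dose protecting 50%, by probit analysis.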

Mus musculus [3] = experiment: Effect on skeletal muscle tone, after 5 hour of peroral administration in mouse at a dose of 100 mg/kg; type: functional; details: Muscle tissue, route oral
Method in brief: (§3)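 Male mice were placed for 1 h on a 60° inclined wire screen just after dosing and 4 h later. In a second test, trained mice hung by the forepaws from a horizontal 1.8 mm wire 15 cm up; normal mice touch it with a hind paw within 2 s and stay ≥1 min. ED50 is the dose making 50% fall. Dosing was oral in gum arabic suspension at 10 mL/kg after an overnight fast.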

Mus musculus [4] = experiment: Activity of inclined screen in mouse, after 5 hour of peroral administration in mouse at a dose of 60 mg/kg; type: functional; details: route oral
Method in brief: (§4)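 Male mice dosed orally (arabic gum suspension, 10 mL/kg, fasted overnight) 1 or 5 h before testing. Placed for 1 h on a wire screen bent at 60° to the horizontal. Ataxic or miorelaxed mice slide off. ED50 is the dose at which 50% of mice fall, by probit analysis. Ten animals per dose, with vehicle controls.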

Mus musculus [5] = experiment: Anticonvulsant activity against pentylenetetrazole-induced convulsions, after 1 hour of peroral administration in mouse at a dose of 40 mg/kg; type: functional; details: route oral
Method in brief: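 Male mice dosed orally (arabic gum, 10 mL/kg) 1 or 5 h before challenge with tryptamine 100 mg/kg iv, pentylenetetrazol 110 mg/kg ip, or maximal electroshock. Protection means no bilateral forepaw clonic seizures and head twitches (tryptamine) or no tonic hind-limb extension (others). ED50 protects 50% of mice.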

Mus musculus [6] = experiment: Inhibition of spontaneous motor activity after 5 hour of peroral administration in mouse; type: functional; details: po
Method in brief: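 Mice in groups of five were dosed orally with gum arabic suspensions at 10 mL/kg after an overnight fast, with a vehicle control group. Locomotion was counted for 10 min in a photocell activity cage, in at least two groups per dose. ED50, by probit analysis, is the dose giving 50% inhibition against controls.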

Rattus norvegicus [7] = experiment: Antagonistic activity against apomorphine-induced stereotypy, after 5 hour of peroral administration in rats at a dose of 100 mg/kg; type: functional; details: route oral
Method in brief: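 Male rats fasted overnight and given oral doses in arabic gum suspension (10 mL/kg) 1 h, or 1 and 5 h, before challenge. Apomorphine 3 mg/kg iv, with stereotypy observed 20 min later. ED50 is the dose inhibiting stereotypy in 50% of rats, per Janssen's method. Parenthetical entries give the maximal dose and percent activity.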

Mus musculus [8] = experiment: Anticonvulsant activity against pentylenetetrazole-induced convulsions, after 1 hour of peroral administration in mouse at a dose of 20 mg/kg; type: functional; details: route oral; method in brief: as §2
dog (Canis familiaris) = experiment: Antagonistic activity against apomorphine-induced emesis, after 5 hour of peroral administration in dogs; details: Canis lupus familiaris, po
Mus musculus [9] = experiment: Anticonvulsant activity against electroshock-induced convulsions, after 5 hour of peroral administration in mouse at a dose of 100 mg/kg; type: functional; details: route oral; method in brief: as §2
Mus musculus [10] = experiment: Potentiation against pentobarbital-induced sleeping, after 1 hour of peroral administration in mouse at a dose of 100 mg/kg; type: functional; details: route oral
Method in brief: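 Female mice fasted overnight, dosed orally 1 or 5 h beforehand as arabic gum suspension, 10 mL/kg, with vehicle controls. Subhypnotic pentobarbital 10 mg/kg iv; 3 min later placed on back, effect scored as complete loss of righting reflex for at least 15 s. ED50 = dose producing this in 50% of mice, probit analysis.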

Rattus norvegicus [11] = experiment: Activity to evoke catalepsy in rats, by administering perorally at a dose of 200 mg/kg; type: functional; details: route oral
Method in brief: (§5)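 Rats fasted overnight and given oral doses in arabic gum suspension (10 mL/kg), 1 h before screening or 1 and 5 h before profile testing. Forelegs placed on a horizontal bar 7 cm high, three times at 5-min intervals. Immobility of at least 15 s counts as catalepsy. ED50 is the dose giving catalepsy in 50% of rats, by probit analysis. Parenthetical entries give the maximal dose and percent activity.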

Rattus norvegicus [12] = experiment: Activity to evoke catalepsy, after 1 hour of peroral administration in rats at a dose of 200 mg/kg; type: functional; details: route oral; method in brief: as §5
Mus musculus [13] = experiment: Effect on skeletal muscle tone, after 1 hour of peroral administration in mouse at a dose of 200 mg/kg; type: functional; details: Muscle tissue, route oral; method in brief: as §3
Rattus norvegicus [14] = experiment: Inhibitory activity against norepinephrine-induced lethality, after 1 hour of peroral administration in rat at a dose of 40 mg/kg; type: functional; details: route oral
Method in brief: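 Rats (80–90 g) dosed orally (arabic gum, 10 mL/kg) 1 or 5 h before norepinephrine 0.5 mg/kg iv, which kills unprotected rats within 30 min. ED50 is the dose protecting 50% of rats from lethality, by probit analysis.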

Mus musculus [15] = experiment: Activity of inclined screen in mouse, after 1 hour of peroral administration in mouse at a dose of 100 mg/kg; type: functional; details: route oral; method in brief: as §4
Rattus norvegicus [16] = experiment: Inhibition against conditioned avoidance response, after 1 hour of peroral administration in rats at a dose of 40 mg/kg; type: functional; details: route oral
Method in brief: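 Male rats were trained in a shuttle box to avoid grid-floor shock by crossing compartments during a warning period. Dosing was oral as a gum arabic suspension at 10 mL/kg after an overnight fast. Percent inhibition was computed against a pretraining test. ED50 is the dose giving 50% inhibition.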

Mus musculus [17] = experiment: Activity of inclined screen in mouse, after 5 hour of peroral administration in mouse at a dose of 100 mg/kg; type: functional; details: route oral; method in brief: as §4
Mus musculus [18] = experiment: Anticonvulsant activity against tryptamine-induced convulsions, after 5 hour of peroral administration in mouse at a dose of 40 mg/kg; type: functional; details: route oral; method in brief: as §2
Mus musculus [19] = experiment: Effect on skeletal muscle tone, after 5 hour of peroral administration in mouse at a dose of 200 mg/kg; type: functional; details: Muscle tissue, route oral; method in brief: as §3
Mus musculus [20] = experiment: Anticonvulsant activity against pentylenetetrazole-induced convulsions, after 5 hour of peroral administration in mouse at dose of 100 mg/kg; type: functional; details: route oral; method in brief: as §2
Mus musculus [21] = experiment: Inhibitory activity against tremorine-induced tremors, after 1 hour of peroral administration in mouse at dose of 60 mg/kg; type: functional; details: route oral; method in brief: as §1
Mus musculus [22] = experiment: Activity of inclined screen in mouse, after 5 hour of peroral administration in mouse at dose of 100 mg/kg; type: functional; details: route oral; method in brief: as §4
Mus musculus [23] = experiment: Inhibitory activity against tremorine-induced salivation, after 5 hour of peroral administration in mouse at dose of 60 mg/kg; type: functional; details: route oral; method in brief: as §1
Mus musculus [24] = experiment: Inhibitory activity against tremorine-induced salivation, after 1 hour of peroral administration in mouse at dose of 60 mg/kg; type: functional; details: route oral; method in brief: as §1
Mus musculus [25] = experiment: Anticonvulsant activity against electroshock-induced convulsions, after 1 hour of peroral administration in mouse at dose of 100 mg/kg; type: functional; details: route oral; method in brief: as §2
Mus musculus [26] = experiment: Anticonvulsant activity against pentylenetetrazole-induced convulsions, after 1 hour of peroral administration in mouse at dose of 100 mg/kg; type: functional; details: route oral; method in brief: as §2

`CN(C)CCCN1c2ccccc2Sc2ccc(Cl)cc21` [CHLORPROMAZINE] was tested, and the inhibition in vivo at 7.5 mg/kg (Mus musculus [1]) was 15% and the inhibition in vivo at 15 mg/kg (Mus musculus [2]) was 0%.

`COc1ccccc1N1CCN(CCCC(=O)c2ccc(F)cc2)CC1` [FLUANISONE] gave an inhibition in vivo at 100 mg/kg (Mus musculus [3]) of 0%, an inhibition in vivo at 60 mg/kg (Mus musculus [4]) of 0% and an inhibition in vivo at 40 mg/kg (Mus musculus [5]) of 0%. It also gave an ED50 (Mus musculus [6]) of 15.7 mg/kg and an inhibition in vivo at 100 mg/kg (Rattus norvegicus [7]) of 0%.

`O=C(CCCN1CCC(O)(c2ccc(Cl)cc2)CC1)c1ccc(F)cc1` [HALOPERIDOL] gave an inhibition in vivo at 20 mg/kg (Mus musculus [8]) of 0% and an ED50 (dog (Canis familiaris)) of 0.04 mg/kg.

For `O=c1[nH]c(-c2ccc(F)cc2)c(CCN2CCN(c3cc(Cl)cc(Cl)c3)CC2)o1` [LODIPERONE], the inhibition in vivo at 100 mg/kg (Mus musculus [9]) was 0%, the inhibition in vivo at 100 mg/kg (Mus musculus [10]) was 30% and the inhibition in vivo at 200 mg/kg (Rattus norvegicus [11]) was 0%. It also gave an inhibition in vivo at 200 mg/kg (Rattus norvegicus [12]) of 0%, an inhibition in vivo at 200 mg/kg (Mus musculus [13]) of 10% and an inhibition in vivo at 40 mg/kg (Rattus norvegicus [14]) of 10%. For the same molecule, the inhibition in vivo at 100 mg/kg (Mus musculus [15]) was 0%, the inhibition in vivo at 40 mg/kg (Rattus norvegicus [16]) was 44% and the inhibition in vivo at 100 mg/kg (Mus musculus [17]) was 0%. It also gave an inhibition in vivo at 40 mg/kg (Mus musculus [18]) of 0% and an inhibition in vivo at 200 mg/kg (Mus musculus [19]) of 0%.

In the case of `COc1ccccc1N1CCN(CCc2oc(=O)[nH]c2-c2ccc(F)cc2)CC1` [ZOLOPERONE], the inhibition in vivo at 100 mg/kg (Mus musculus [20]) is reported as 0%, the inhibition in vivo at 60 mg/kg (Mus musculus [21]) is reported as 10% and the inhibition in vivo at 100 mg/kg (Mus musculus [22]) is reported as 0%. For the same molecule, the inhibition in vivo at 60 mg/kg (Mus musculus [23]) was 0%, the inhibition in vivo at 60 mg/kg (Mus musculus [24]) was 0% and the inhibition in vivo at 100 mg/kg (Mus musculus [25]) was 0%. The inhibition in vivo at 100 mg/kg (Mus musculus [26]) was 0%.
